The results in this text go back to ChEMBL document CHEMBL1212828, “Synthesis and biological evaluation of novel pyrazole compounds” (Bioorg Med Chem, 2010).

The structures appear in SMILES notation. Activity calls are given as the source filed them. No cut-off for these calls is given here.

The test system of data set [1] is Rattus norvegicus. Put plainly: Antiinflammatory activity in Wistar albino rat sub-acute inflammatory model assessed as inhibition of formalin-induced paw edema at 20 mg/kg, po administered 1 hr prior to formalin challenge measured on day 8 relative to control. The data set is classed as functional. In short, it runs like this:
(§1)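 Male Wistar rats, 180–200 g, five per group, dosed orally 20 mg/kg daily for 7 consecutive days. Formalin (2%, 0.1 mL) injected subplantar into left hind paw under light ether 1 h after dosing, repeated on day 3. Paw volume measured plethysmographically on days 1 and 8; inhibition expressed relative to untreated controls.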

A further data set concerns SH-SY5Y. The data set can be described thus: Neuroprotective activity in human SH-SY5Y cells. The data set is classed as functional, cell-based. In short, it runs like this: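 SH-SY5Y cells seeded at 2 × 10^5/mL in DMEM-F12 with 5% FBS; after 24 h medium replaced by supernatant of THP-1 cells stimulated 24 h with LPS + IFN-γ, or by medium containing 250 µM H2O2, with compound added at transfer. Cell death measured by LDH assay 72 h later; five independent experiments; randomized block ANOVA.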

The test system of data set [2] is Rattus norvegicus. The data set can be described thus: Toxicity in Wistar albino rat assessed as ulcerogenic activity at 300 mg/kg, po qd for 3 days. Format: organism-based. Details: dose 300 mg/kg, route oral. The following applies: in vivo, 72 h. The gist of the method: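 Rats in groups of five, fasted 12 h with water ad libitum; oral dosing in two equal portions at 0 and 12 h for three days, 300 mg/kg per day; control given 1% gum acacia. Killed 6 h after last dose; stomach opened along greater curvature, saline-washed, inspected under 3× lens for hyperemia, hemorrhage, erosion or ulcer.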

Data set [3] has as its system Rattus norvegicus. Put plainly: Antiinflammatory activity in Wistar albino rat sub-acute inflammatory model assessed as inhibition of formalin-induced paw edema at 20 mg/kg, po administered 1 hr prior to formalin challenge measured on day 1 relative to control. Format: functional. In short, it runs like this: as §1
For data set [4], the system named is Rattus norvegicus. Put plainly: Antiinflammatory activity in Wistar albino rat assessed as inhibition of formalin-induced paw edema at 20 mg/kg, po administered 1 hr prior to formalin challenge measured after 4 hrs relative to control. The data set is classed as functional. The gist of the method:
(§2)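 Male Wistar rats, 180–200 g, groups of five; single oral dose 1 h before 2% formalin (0.1 mL) into subplantar left hind paw under light ether anaesthesia. Paw volume read by water plethysmometer at baseline and 1, 2, 3, 4 h; % inhibition = control (Vt−Vo) minus treated (Vt−Vo), over control, ×100. Means ± SEM; ANOVA with Student–Newman–Keuls.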

Data set [5] is described as follows: Acute toxicity in Wistar albino rat after 24 hrs. Format: organism-based. The following applies: in vivo, read-out: ALD50. The gist of the method:
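Male Wistar albino rats (180–200 g), fasted 24 h, groups of five; compound given orally in graded doses of 0.1–3.0 g/kg. Mortality recorded at each dose after 24 h to estimate approximate acute lethal dose (ALD50).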

In data set [6] the test system is Rattus norvegicus. Put plainly: Antiinflammatory activity in po dosed Wistar albino rat assessed as inhibition of formalin-induced paw edema after 3 hrs relative to control. The data set is classed as functional.
Data set [7] concerns the target T1, Prostaglandin G/H synthase 2 (Homo sapiens) (UniProt P35354).
T1 sequence (whole entry): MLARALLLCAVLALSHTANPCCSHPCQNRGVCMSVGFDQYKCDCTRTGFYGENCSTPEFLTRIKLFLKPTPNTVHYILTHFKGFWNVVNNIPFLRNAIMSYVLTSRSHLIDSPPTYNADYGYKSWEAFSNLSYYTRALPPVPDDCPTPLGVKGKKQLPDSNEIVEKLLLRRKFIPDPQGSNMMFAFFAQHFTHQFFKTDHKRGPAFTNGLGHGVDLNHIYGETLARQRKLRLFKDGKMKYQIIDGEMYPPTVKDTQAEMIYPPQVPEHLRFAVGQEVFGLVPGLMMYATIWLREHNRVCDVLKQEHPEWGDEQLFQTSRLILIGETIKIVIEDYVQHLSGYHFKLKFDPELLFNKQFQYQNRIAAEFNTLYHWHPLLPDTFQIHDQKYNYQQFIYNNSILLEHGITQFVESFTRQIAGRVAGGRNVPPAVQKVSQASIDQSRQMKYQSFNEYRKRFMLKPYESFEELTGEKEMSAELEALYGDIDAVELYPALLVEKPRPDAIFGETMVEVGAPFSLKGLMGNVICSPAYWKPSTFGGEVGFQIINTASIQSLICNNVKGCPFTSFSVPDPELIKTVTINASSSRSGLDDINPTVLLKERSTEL
Put plainly: Inhibition of human COX2 at 100 uM. In short, it runs like this:
(§3)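 Screening kit with ovine COX-1 and human recombinant COX-2, run per manufacturer's protocol; percent inhibition of prostaglandin production measured for each isoform.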

The subject of data set [8] is Rattus norvegicus. Put plainly: Antiinflammatory activity in Wistar albino rat assessed as inhibition of formalin-induced paw edema at 20 mg/kg, po administered 1 hr prior to formalin challenge measured after 3 hrs relative to control. Format: functional. In short, it runs like this: as §2
In data set [9] the target is T2, Prostaglandin G/H synthase 1 (Ovis aries) (UniProt P05979).
T2 sequence (whole entry): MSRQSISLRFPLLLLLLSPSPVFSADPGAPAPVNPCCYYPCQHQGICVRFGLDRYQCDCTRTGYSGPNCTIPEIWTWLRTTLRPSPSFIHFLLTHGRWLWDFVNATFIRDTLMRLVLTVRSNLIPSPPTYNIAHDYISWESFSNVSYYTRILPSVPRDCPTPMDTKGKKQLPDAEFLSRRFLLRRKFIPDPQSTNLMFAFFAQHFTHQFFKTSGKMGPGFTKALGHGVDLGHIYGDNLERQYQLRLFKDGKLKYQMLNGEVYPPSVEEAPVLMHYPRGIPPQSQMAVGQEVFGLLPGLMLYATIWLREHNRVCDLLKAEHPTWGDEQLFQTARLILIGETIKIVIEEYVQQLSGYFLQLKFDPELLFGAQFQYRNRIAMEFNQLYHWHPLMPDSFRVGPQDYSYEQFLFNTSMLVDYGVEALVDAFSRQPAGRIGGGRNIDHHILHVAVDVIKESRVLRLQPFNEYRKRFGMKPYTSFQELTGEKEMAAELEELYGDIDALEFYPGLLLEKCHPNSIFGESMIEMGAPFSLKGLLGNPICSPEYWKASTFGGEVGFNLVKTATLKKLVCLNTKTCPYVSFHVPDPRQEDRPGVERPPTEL
The data set can be described thus: Inhibition of ovine COX1 at 100 uM. The gist of the method:
as §3

For data set [10], the system named is Rattus norvegicus. Put plainly: Antiinflammatory activity in Wistar albino rat assessed as inhibition of turpentine oil-induced granuloma at 20 mg/kg, po qd for 7 days post turpentine oil challenge measured on day 8. Format: functional. The gist of the method:
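In ether-anaesthetized male Wistar rats (five per group) a dorsal subcutaneous pouch is formed with 2 mL air, then 0.5 mL turpentine oil is injected. Oral dosing at 20 mg/kg starts 1 h before turpentine and continues 7 days. On day 8 the exudate is drawn by syringe and its volume recorded; % inhibition = (Vcontrol − Vtreated)/Vcontrol × 100.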

A further data set deals with THP-1. The data set can be described thus: Cytotoxicity against human THP1 cells assessed as reduction in cell viability. Format: cell-based. In short, it runs like this:
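THP-1 cells in DMEM-F12 with 5% FBS, 24-well plates, pretreated 15 min with compound or DMSO vehicle, then stimulated with LPS 0.5 µg/mL plus IFN-γ 150 U/mL for 24 h. Death read as supernatant LDH (iodonitrotetrazolium formazan, 490 nm, fraction of Triton X-100 lysate); survival by MTT; MCP-1 by ELISA. Concentration effects by randomized block ANOVA; 8–11 independent experiments.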

Data set [11] has as its system Rattus norvegicus. Put plainly: Antiinflammatory activity in Wistar albino rat assessed as inhibition of formalin-induced paw edema at 20 mg/kg, po administered 1 hr prior to formalin challenge measured after 1 hr relative to control. Format: functional. In short, it runs like this: as §2

In general, inhibition in vivo refers to the relative decrease from the control value, in per cent. As usually defined, the ED50 is the midpoint of the dose-response relation. The term inhibition denotes the drop in the measured response relative to a control, in per cent. A low value points to a response near the control. As a reminder, the EC50 is the midpoint of the concentration-response curve. On to `N#Cc1cnn(-c2ccccc2)c1NC(=O)C(=O)Nc1c(C#N)cnn1-c1ccccc1`, for which the inhibition in vivo at 20 mg/kg was determined as 44% with Rattus norvegicus [1]; 43% with Rattus norvegicus [3]; 58% with Rattus norvegicus [4]; 50% with Rattus norvegicus [8]; 48% with Rattus norvegicus [10]; 44% in the data set with Rattus norvegicus [11]. Moreover, in the data set with SH-SY5Y, the result was Active. Moreover, the Activity with Rattus norvegicus [2] was 0%. The LD50 at 24 h in data set [5] is more than 300 mg/kg. Moreover, the ED50 with Rattus norvegicus [6] was determined as 17.5 mg/kg. The inhibition in data set [7] worked out at 14%; in data set [9], 11.2%. Further, in the data set with THP-1, the EC50 worked out at 100 µM.
Take `CC(NC(=O)C(=O)Nc1c(C#N)cnn1-c1ccccc1)c1ccccc1` (stereo unspecified): the inhibition in vivo at 20 mg/kg in the data set on Rattus norvegicus [1] worked out at 38%; with Rattus norvegicus [3] it was 39%; in the data set on Rattus norvegicus [4], 50%; in the data set with Rattus norvegicus [8] it was 46%; in the data set with Rattus norvegicus [10] it was 51%; with Rattus norvegicus [11] it was 50%. Further, the result in the data set on SH-SY5Y was inactive. Besides, the Activity with Rattus norvegicus [2] is recorded as 10%. Besides, in [5], the LD50 at 24 h was more than 300 mg/kg. Besides, the ED50 in the data set with Rattus norvegicus [6] was 19.6 mg/kg. Further, the inhibition was 33.8% in data set [7] and 24.5% in data set [9]. The EC50 in the data set on THP-1 was 500 µM.
